Test: SAD study: safety and tolerability
Assay type: in vivo, human
Conditions: for Abdominal pain TEAE, events / Abdominal pain TEAE, participants / Any event TEAE, events / Any event TEAE, participants / Diarrhea TEAE, events / Diarrhea TEAE, participants / Dysgeusia TEAE, events / Dysgeusia TEAE, participants / Gastrointestinal disorders TEAE, events / Gastrointestinal disorders TEAE, participants / Headache TEAE, events / Headache TEAE, participants / Hypoaesthesia oral TEAE, events / Hypoaesthesia oral TEAE, participants / Infections and infestations TEAE, events / Infections and infestations TEAE, participants / Insomnia TEAE, events / Insomnia TEAE, participants / Nasopharyngitis TEAE, events / Nasopharyngitis TEAE, participants / Nervous system disorders TEAE, events / Nervous system disorders TEAE, participants / Psychiatric disorders TEAE, events / Psychiatric disorders TEAE, participants / Rash TEAE, events / Rash TEAE, participants / Skin and subcutaneous tissue disorders TEAE, events / Skin and subcutaneous tissue disorders TEAE, participants / Tooth infection TEAE, events / Tooth infection TEAE, participants: N = 6
Method in brief: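 Healthy males aged 18–55 with BMI 18–30 kg/m² were followed through dosing and a 6–8-day follow-up. Checks: physical examination, clinical laboratory tests, vital signs and 12-lead ECG, with adverse events coded in MedDRA. Events of special interest: ALT ≥2×ULN, QTcF ≥500 ms, Grade ≥2 photosensitivity, symptomatic overdose. Treatment-emergent events were summarised descriptively by organ class, preferred term and dose level for all exposed participants.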

CN1C(=O)c2cccc(OC(F)F)c2[C@H]2C[C@@H]1c1nc3ccc(-c4cnc(C5(N)CCC5)nc4)cc3n12 [Balinatunfib]
Grade ≥ 3 TEAE, treatment-emergent SAEs, TEAEs leading to discontinuation, AESIs (SAD): No participants
Abdominal pain TEAE, events (SAD 5 mg): 0
Abdominal pain TEAE, participants (SAD 5 mg): 0 n (%)
Any event TEAE, events (SAD 5 mg): 0
Any event TEAE, participants (SAD 5 mg): 0 n (%)
Diarrhea TEAE, events (SAD 5 mg): 0
Diarrhea TEAE, participants (SAD 5 mg): 0 n (%)
Dysgeusia TEAE, events (SAD 5 mg): 0
Dysgeusia TEAE, participants (SAD 5 mg): 0 n (%)
Gastrointestinal disorders TEAE, events (SAD 5 mg): 0
Gastrointestinal disorders TEAE, participants (SAD 5 mg): 0 n (%)
Headache TEAE, events (SAD 5 mg): 0
Headache TEAE, participants (SAD 5 mg): 0 n (%)
Hypoaesthesia oral TEAE, events (SAD 5 mg): 0
Hypoaesthesia oral TEAE, participants (SAD 5 mg): 0 n (%)
Infections and infestations TEAE, events (SAD 5 mg): 0
Infections and infestations TEAE, participants (SAD 5 mg): 0 n (%)
Insomnia TEAE, events (SAD 5 mg): 0
Insomnia TEAE, participants (SAD 5 mg): 0 n (%)
Nasopharyngitis TEAE, events (SAD 5 mg): 0
Nasopharyngitis TEAE, participants (SAD 5 mg): 0 n (%)
Nervous system disorders TEAE, events (SAD 5 mg): 0
Nervous system disorders TEAE, participants (SAD 5 mg): 0 n (%)
Psychiatric disorders TEAE, events (SAD 5 mg): 0
Psychiatric disorders TEAE, participants (SAD 5 mg): 0 n (%)
Rash TEAE, events (SAD 5 mg): 0
Rash TEAE, participants (SAD 5 mg): 0 n (%)
Skin and subcutaneous tissue disorders TEAE, events (SAD 5 mg): 0
Skin and subcutaneous tissue disorders TEAE, participants (SAD 5 mg): 0 n (%)
Tooth infection TEAE, events (SAD 5 mg): 0
Tooth infection TEAE, participants (SAD 5 mg): 0 n (%)
Abdominal pain TEAE, events (SAD 20 mg): 0
Abdominal pain TEAE, participants (SAD 20 mg): 0 n (%)
Any event TEAE, events (SAD 20 mg): 0
Any event TEAE, participants (SAD 20 mg): 0 n (%)
Diarrhea TEAE, events (SAD 20 mg): 0
Diarrhea TEAE, participants (SAD 20 mg): 0 n (%)
Dysgeusia TEAE, events (SAD 20 mg): 0
Dysgeusia TEAE, participants (SAD 20 mg): 0 n (%)
Gastrointestinal disorders TEAE, events (SAD 20 mg): 0
Gastrointestinal disorders TEAE, participants (SAD 20 mg): 0 n (%)
Headache TEAE, events (SAD 20 mg): 0
Headache TEAE, participants (SAD 20 mg): 0 n (%)
Hypoaesthesia oral TEAE, events (SAD 20 mg): 0
Hypoaesthesia oral TEAE, participants (SAD 20 mg): 0 n (%)
Infections and infestations TEAE, events (SAD 20 mg): 0
Infections and infestations TEAE, participants (SAD 20 mg): 0 n (%)
Insomnia TEAE, events (SAD 20 mg): 0
Insomnia TEAE, participants (SAD 20 mg): 0 n (%)
Nasopharyngitis TEAE, events (SAD 20 mg): 0
Nasopharyngitis TEAE, participants (SAD 20 mg): 0 n (%)
Nervous system disorders TEAE, events (SAD 20 mg): 0
Nervous system disorders TEAE, participants (SAD 20 mg): 0 n (%)
Psychiatric disorders TEAE, events (SAD 20 mg): 0
Psychiatric disorders TEAE, participants (SAD 20 mg): 0 n (%)
Rash TEAE, events (SAD 20 mg): 0
Rash TEAE, participants (SAD 20 mg): 0 n (%)
Skin and subcutaneous tissue disorders TEAE, events (SAD 20 mg): 0
Skin and subcutaneous tissue disorders TEAE, participants (SAD 20 mg): 0 n (%)
Tooth infection TEAE, events (SAD 20 mg): 0
Tooth infection TEAE, participants (SAD 20 mg): 0 n (%)
Abdominal pain TEAE, events (SAD 60 mg): 0
Abdominal pain TEAE, participants (SAD 60 mg): 0 n (%)
Any event TEAE, events (SAD 60 mg): 1
Any event TEAE, participants (SAD 60 mg): 1 (16.7) n (%)
Diarrhea TEAE, events (SAD 60 mg): 0
Diarrhea TEAE, participants (SAD 60 mg): 0 n (%)
Dysgeusia TEAE, events (SAD 60 mg): 0
Dysgeusia TEAE, participants (SAD 60 mg): 0 n (%)
Gastrointestinal disorders TEAE, events (SAD 60 mg): 0
Gastrointestinal disorders TEAE, participants (SAD 60 mg): 0 n (%)
Headache TEAE, events (SAD 60 mg): 0
Headache TEAE, participants (SAD 60 mg): 0 n (%)
Hypoaesthesia oral TEAE, events (SAD 60 mg): 0
Hypoaesthesia oral TEAE, participants (SAD 60 mg): 0 n (%)
Infections and infestations TEAE, events (SAD 60 mg): 1
Infections and infestations TEAE, participants (SAD 60 mg): 1 (16.7) n (%)
Insomnia TEAE, events (SAD 60 mg): 0
Insomnia TEAE, participants (SAD 60 mg): 0 n (%)
Nasopharyngitis TEAE, events (SAD 60 mg): 0
Nasopharyngitis TEAE, participants (SAD 60 mg): 0 n (%)
Nervous system disorders TEAE, events (SAD 60 mg): 0
Nervous system disorders TEAE, participants (SAD 60 mg): 0 n (%)
Psychiatric disorders TEAE, events (SAD 60 mg): 0
Psychiatric disorders TEAE, participants (SAD 60 mg): 0 n (%)
Rash TEAE, events (SAD 60 mg): 0
Rash TEAE, participants (SAD 60 mg): 0 n (%)
Skin and subcutaneous tissue disorders TEAE, events (SAD 60 mg): 0
Skin and subcutaneous tissue disorders TEAE, participants (SAD 60 mg): 0 n (%)
Tooth infection TEAE, events (SAD 60 mg): 1
Tooth infection TEAE, participants (SAD 60 mg): 1 (16.7) n (%)
Abdominal pain TEAE, events (SAD 180 mg): 0
Abdominal pain TEAE, participants (SAD 180 mg): 0 n (%)
Any event TEAE, events (SAD 180 mg): 0
Any event TEAE, participants (SAD 180 mg): 0 n (%)
Diarrhea TEAE, events (SAD 180 mg): 0
Diarrhea TEAE, participants (SAD 180 mg): 0 n (%)
Dysgeusia TEAE, events (SAD 180 mg): 0
Dysgeusia TEAE, participants (SAD 180 mg): 0 n (%)
Gastrointestinal disorders TEAE, events (SAD 180 mg): 0
Gastrointestinal disorders TEAE, participants (SAD 180 mg): 0 n (%)
Headache TEAE, events (SAD 180 mg): 0
Headache TEAE, participants (SAD 180 mg): 0 n (%)
Hypoaesthesia oral TEAE, events (SAD 180 mg): 0
Hypoaesthesia oral TEAE, participants (SAD 180 mg): 0 n (%)
Infections and infestations TEAE, events (SAD 180 mg): 0
Infections and infestations TEAE, participants (SAD 180 mg): 0 n (%)
Insomnia TEAE, events (SAD 180 mg): 0
Insomnia TEAE, participants (SAD 180 mg): 0 n (%)
Nasopharyngitis TEAE, events (SAD 180 mg): 0
Nasopharyngitis TEAE, participants (SAD 180 mg): 0 n (%)
Nervous system disorders TEAE, events (SAD 180 mg): 0
Nervous system disorders TEAE, participants (SAD 180 mg): 0 n (%)
Psychiatric disorders TEAE, events (SAD 180 mg): 0
Psychiatric disorders TEAE, participants (SAD 180 mg): 0 n (%)
Rash TEAE, events (SAD 180 mg): 0
Rash TEAE, participants (SAD 180 mg): 0 n (%)
Skin and subcutaneous tissue disorders TEAE, events (SAD 180 mg): 0
Skin and subcutaneous tissue disorders TEAE, participants (SAD 180 mg): 0 n (%)
Tooth infection TEAE, events (SAD 180 mg): 0
Tooth infection TEAE, participants (SAD 180 mg): 0 n (%)
Abdominal pain TEAE, events (SAD 400 mg): 1
Abdominal pain TEAE, participants (SAD 400 mg): 1 (16.7) n (%)
Any event TEAE, events (SAD 400 mg): 4
Any event TEAE, participants (SAD 400 mg): 2 (33.3) n (%)
Diarrhea TEAE, events (SAD 400 mg): 0
Diarrhea TEAE, participants (SAD 400 mg): 0 n (%)
Dysgeusia TEAE, events (SAD 400 mg): 2
Dysgeusia TEAE, participants (SAD 400 mg): 2 (33.3) n (%)
Gastrointestinal disorders TEAE, events (SAD 400 mg): 1
Gastrointestinal disorders TEAE, participants (SAD 400 mg): 1 (16.7) n (%)
Headache TEAE, events (SAD 400 mg): 1
Headache TEAE, participants (SAD 400 mg): 1 (16.7) n (%)
Hypoaesthesia oral TEAE, events (SAD 400 mg): 0
Hypoaesthesia oral TEAE, participants (SAD 400 mg): 0 n (%)
Infections and infestations TEAE, events (SAD 400 mg): 0
Infections and infestations TEAE, participants (SAD 400 mg): 0 n (%)
Insomnia TEAE, events (SAD 400 mg): 0
Insomnia TEAE, participants (SAD 400 mg): 0 n (%)
Nasopharyngitis TEAE, events (SAD 400 mg): 0
Nasopharyngitis TEAE, participants (SAD 400 mg): 0 n (%)
Nervous system disorders TEAE, events (SAD 400 mg): 3
Nervous system disorders TEAE, participants (SAD 400 mg): 2 (33.3) n (%)
Psychiatric disorders TEAE, events (SAD 400 mg): 0
Psychiatric disorders TEAE, participants (SAD 400 mg): 0 n (%)
Rash TEAE, events (SAD 400 mg): 0
Rash TEAE, participants (SAD 400 mg): 0 n (%)
Skin and subcutaneous tissue disorders TEAE, events (SAD 400 mg): 0
Skin and subcutaneous tissue disorders TEAE, participants (SAD 400 mg): 0 n (%)
Tooth infection TEAE, events (SAD 400 mg): 0
Tooth infection TEAE, participants (SAD 400 mg): 0 n (%)
Abdominal pain TEAE, events (SAD 600 mg): 0
Abdominal pain TEAE, participants (SAD 600 mg): 0 n (%)
Any event TEAE, events (SAD 600 mg): 3
Any event TEAE, participants (SAD 600 mg): 2 (33.3) n (%)
Diarrhea TEAE, events (SAD 600 mg): 0
Diarrhea TEAE, participants (SAD 600 mg): 0 n (%)
Dysgeusia TEAE, events (SAD 600 mg): 0
Dysgeusia TEAE, participants (SAD 600 mg): 0 n (%)
Gastrointestinal disorders TEAE, events (SAD 600 mg): 1
Gastrointestinal disorders TEAE, participants (SAD 600 mg): 1 (16.7) n (%)
Headache TEAE, events (SAD 600 mg): 0
Headache TEAE, participants (SAD 600 mg): 0 n (%)
Hypoaesthesia oral TEAE, events (SAD 600 mg): 1
Hypoaesthesia oral TEAE, participants (SAD 600 mg): 1 (16.7) n (%)
Infections and infestations TEAE, events (SAD 600 mg): 1
Infections and infestations TEAE, participants (SAD 600 mg): 1 (16.7) n (%)
Insomnia TEAE, events (SAD 600 mg): 1
Insomnia TEAE, participants (SAD 600 mg): 1 (16.7) n (%)
Nasopharyngitis TEAE, events (SAD 600 mg): 1
Nasopharyngitis TEAE, participants (SAD 600 mg): 1 (16.7) n (%)
Nervous system disorders TEAE, events (SAD 600 mg): 0
Nervous system disorders TEAE, participants (SAD 600 mg): 0 n (%)
Psychiatric disorders TEAE, events (SAD 600 mg): 1
Psychiatric disorders TEAE, participants (SAD 600 mg): 1 (16.7) n (%)
Rash TEAE, events (SAD 600 mg): 0
Rash TEAE, participants (SAD 600 mg): 0 n (%)
Skin and subcutaneous tissue disorders TEAE, events (SAD 600 mg): 0
Skin and subcutaneous tissue disorders TEAE, participants (SAD 600 mg): 0 n (%)
Tooth infection TEAE, events (SAD 600 mg): 0
Tooth infection TEAE, participants (SAD 600 mg): 0 n (%)
participants with at least one TEAE (SAD, all balinatunfib groups (five of 36)): 13.9%
tolerability (all single oral doses (5–600 mg)): well tolerated
